Source: PubChem BioAssay
Shown are actives, neighbours in structure and some others; about 1.2% of the full set was active somewhere.
SR-BI HDL uptake = inhibitors of SR-BI mediated HDL lipid uptake, primary screen, ldlA[mSR-BI] cells, fluorescence, single point; Scavenger receptor class B member 1 (Mus musculus), Q61009; ldlA[mSR-BI] CHO cells, DiI-HDL uptake fluorescence, 3 h; inhibition, % at 12.5 µM; hit rate 0.96% among 320,000;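 active means mean replicate inhibition of at least 70% and a set share of replicates each scoring 70 or more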
Target sequence (Q61009 whole entry, looked up): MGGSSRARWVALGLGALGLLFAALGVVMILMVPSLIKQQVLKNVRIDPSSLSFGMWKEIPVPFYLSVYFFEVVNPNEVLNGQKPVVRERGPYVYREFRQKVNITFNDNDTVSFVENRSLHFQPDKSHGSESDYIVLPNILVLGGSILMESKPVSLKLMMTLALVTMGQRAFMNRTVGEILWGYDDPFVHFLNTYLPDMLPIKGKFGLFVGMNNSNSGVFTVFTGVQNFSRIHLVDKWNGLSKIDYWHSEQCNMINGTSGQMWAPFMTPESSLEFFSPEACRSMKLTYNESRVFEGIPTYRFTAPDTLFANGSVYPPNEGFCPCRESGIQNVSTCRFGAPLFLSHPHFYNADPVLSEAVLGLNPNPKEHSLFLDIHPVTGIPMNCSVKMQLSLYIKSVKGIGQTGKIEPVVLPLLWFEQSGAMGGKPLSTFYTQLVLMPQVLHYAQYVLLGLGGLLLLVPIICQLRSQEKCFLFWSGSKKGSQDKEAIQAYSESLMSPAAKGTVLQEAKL
CaV13 FRET inh = Primary screen for inhibitors of IQ motif and Ca2+-dependent inactivation inhibitor domain binding in CACNA1D, Förster resonance energy transfer in living cells, …. hit rate 0.098% among 340,000. AID 743397. inhibition, % at 12.3 µM. HEK cells, CFP/YFP FRET ICDI-IQ, plate reader, 10 min; percent FRET-ratio fall versus neutral wells;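 active means mean replicate inhibition of at least 30% and at least 1% of replicates passing that level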
SR-BI uptake up = activators of SR-BI mediated DiI-HDL uptake, primary screen, ldlA[mSR-BI] CHO cells, DiI fluorescence; AID 504775, 2011; activation, % at 12.5 µM; 3 h; 100 = double the neutral-control signal; hit rate 0.096% among 320,000;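 active means mean replicate activation of at least 60% and every replicate at or above 60%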
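system = CHO ldlA[mSR-BI] cells, LDL receptor-null, SR-BI overexpressing | medium = Ham's F12 with 0.5% BSA, HEPES 25 mM, pH 7.4 | probe or stimulus = DiI-HDL 10 µg/mL | compound dosing = single-point compound dose | incubation = compound exposure 3 h, 37 °C | technique = DiI fluorescence, bottom read | read-out = cell-associated DiI fluorescence as measure of HDL uptake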
Efflux pump inh = inhibitors of Candida efflux pumps in yeast, primary screen, S. cerevisiae, Nile Red, multiplex; S. cerevisiae Candida pump triplex; inhibition, % at 10 µM; hit rate 0.44% among 330,000; AID 485275, 2010;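 active means plate passing quality check with inhibition over a set limit, or well fluorescence over plate mean plus 4 SD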;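 further: Nile Red retained in pooled yeast measured as flow cytometry median fluorescence; higher means more Nile Red kept so more efflux inhibition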
FN deposition inh = inhibitors of fibronectin matrix deposition, primary screen, AH1F cells, Alexa488-fibronectin fluorescence, plate reader; inhibition, % at 12.6 µM; AH1F fibroblasts, overnight; hit rate 0.086% among 350,000;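 active means mean inhibition across replicates of 30% or more, regardless of how many single replicates reach that level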
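Measured by – fluorescence 485/525 nm · System – AH1F fibroblast monolayer, labelled fibronectin deposition · Amount – 10000 cells per well · Buffer or medium – serum-reduced DMEM (2% serum) · Doses – single dose, pinned · Also added – fluorescent fibronectin at 24 nM final · Schedule – 1 h cell attachment, overnight exposure to compound and label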
Hits are given with their value; i = inactive; nt = no result given; + = active, no number.

SMILES	SR-BI HDL uptake	CaV13 FRET inh	SR-BI uptake up	Efflux pump inh	FN deposition inh
COc1cc(C2=NC(CO)(CO)CO2)cc(OC)c1OC	i	i	448.4	i	i
CCCC(=O)Nc1ccc2c(c1)OC[C@@H](C)N(Cc1cncnc1)C[C@@H](C)[C@H](OC)CN(C)C2=O	nt	nt	nt	nt	i
O=C(NC(=S)NCc1ccccc1)c1ccccc1	i	i	65	i	i
O=C(Nc1ccccn1)c1cc(-c2cccnc2)nc2ccc(Br)cc12	i	i	i	i	i
NC(=S)N/N=C/c1ccc(-c2ccc([N+](=O)[O-])cc2)o1	71	i	i	i	i
O=[N+]([O-])c1ccc(Nc2cccc3c2[nH]c2c(-c4ccccc4)nccc23)c([N+](=O)[O-])c1	79	i	i	nt	i
CCCNC(=O)C[C@@H]1C[C@@H]2c3cc(NC(=O)Cc4ccncc4)ccc3O[C@@H]2[C@H](CO)O1	nt	nt	nt	nt	i
CC(C)(C)[S@@](=O)N1Cc2cc(C(=O)NCc3ccccc3F)nc(-c3cccc(-c4cccnc4)c3)c2[C@H]1CCO	nt	nt	nt	nt	i
CCN1/C(=C/C=C/C=C/c2sc3ccccc3[n+]2CC)Sc2ccccc21	nt	nt	nt	0.8	nt
Cc1cc2oc(=O)cc(-c3ccccc3)c2c(C)c1-c1ccc(C#N)cc1	81.8	i	i	i	nt
COc1cc2c(cc1NC(=O)c1ccccc1F)CCCC2	i	i	i	i	i
Cc1ccc(S(=O)(=O)N2CC[C@@H]3[C@H]2c2cc(-c4cccc(C(=O)N(C)C)c4)ccc2N[C@@H]3CO)cc1	nt	nt	nt	nt	i
Cc1ccc(C(=O)Nc2ccc(N3CCCC3)cc2)c(C)c1	83.7	i	i	i	i
O=C1NCCOCn2nncc2CC[C@H]1Cc1ccccc1	nt	nt	nt	nt	i
Cc1cc2oc(=O)cc(-c3ccccc3)c2c(C)c1-c1ccc(CO)cc1	74.5	i	i	i	nt
CCC(=O)N(C)C[C@H]1Oc2ncc(-c3ccc(C)cc3)cc2C(=O)N([C@H](C)CO)C[C@@H]1C	nt	nt	nt	nt	i
CNC[C@H]1Oc2ccc(N(S(C)(=O)=O)S(C)(=O)=O)cc2C(=O)N(C)C[C@@H]1C	nt	nt	nt	nt	i
COc1ccc(C2CC(c3c(O)cc(C)oc3=O)=NCCS2)c(OC)c1 (configuration not stated)	78	nt	i	i	i
CO[C@@H]1CN(C)C(=O)c2ccc(NC(=O)Nc3ccccc3Cl)cc2OC[C@@H](C)N(Cc2ccccc2C(=O)O)C[C@H]1C	nt	nt	nt	nt	i
CCOC(=O)c1c(NC(=O)CCN2C(=O)c3ccccc3C2=O)sc(C(=O)OC(C)C)c1C	73.1	i	i	i	i
S=C(NCC1CCCO1)N1CCN(c2ccccc2)CC1 (configuration not stated)	i	i	i	i	i
COc1cc(OC)c(OC)cc1/C=N/N(C)c1ccccc1	81	i	i	i	nt
COCC#Cc1ccc2c(c1)O[C@H](CN(C)Cc1ccccn1)[C@@H](C)CN([C@H](C)CO)S2(=O)=O	nt	nt	nt	nt	i
O=C(CN1CCN(c2ccc(O)cc2)CC1)Nc1ccc2c(c1)OCCCO2	75.1	i	i	i	i
CC(=O)c1sc(N/N=C\c2ccc(N(C)C)cc2)nc1C	i	+	i	i	i
SMILES	SR-BI HDL uptake	CaV13 FRET inh	SR-BI uptake up	Efflux pump inh	FN deposition inh
COCCn1c(=NC(=O)c2ccc(S(=O)(=O)N3CCc4ccccc4C3)cc2)sc2cc(OC)ccc21	72	i	i	i	i
CCOC(=O)c1cc(NC(=O)N(C)C2CCCCC2)c(C)nc1C	74	i	i	i	i
CC(C)c1nc2oc3c(NCCO)ncnc3c2c2c1COC(C)(C)C2	i	i	239	i	i
COc1cc(NC(=O)c2ccccc2Cl)ccc1NC(=O)c1ccco1	81.2	i	i	i	i
COc1ccc(OC)c(C2=NOC(C(=O)N3CCN(c4ccccc4)CC3)C2)c1 (configuration not stated)	71	i	i	i	i
O=C(Nc1cccc(NC(=O)c2ccco2)c1)c1ccc([N+](=O)[O-])cc1	81.9	i	i	i	i
CCC(=O)N1C[C@H](C)[C@H](OC)CN(C)C(=O)c2cc(NC(=O)CC(F)(F)F)ccc2OC[C@H]1C	nt	nt	nt	nt	i
C=CCSc1nnc(NC(=O)COc2ccc3ccccc3c2)s1	i	i	i	i	nt
CO[C@H]1CN(C)C(=O)c2cc(NC(C)=O)ccc2OC[C@@H](C)N(Cc2cccnc2)C[C@@H]1C	nt	nt	nt	nt	i
COc1ccc(NC(=O)N2CCN(c3nc(-c4cccc(OC)c4)cs3)CC2)cc1	71.0	i	i	i	i
CN(C)CC(=O)Nc1ccc2c(c1)C(=O)N(C)[C@H]1CC[C@H](CC(=O)Nc3cccc(Cl)c3)O[C@@H]1CO2	nt	nt	nt	nt	i
O=C(O)C1Nc2c(O)cc(Cl)c([N+](=O)[O-])c2C2C=CCC12 (configuration not stated)	83	i	i	i	i
CCN(CC)c1ccc(/C=N/NC(=O)Nc2ccccc2)cc1	i	i	i	i	i
NC(=S)N/N=C/c1ncc(C(F)(F)F)cc1Cl	73	nt	i	i	nt
COc1ccc(S(=O)(=O)Nc2ccc3c(c2)C(=O)N([C@H](C)CO)C[C@@H](C)[C@H](CN(C)S(=O)(=O)c2c(C)noc2C)OCCCC[C@@H](C)O3)cc1	nt	nt	nt	nt	i
Cc1ccc(-n2c(SCC(=O)N3CC(=O)Nc4ccccc43)nc3ccccc3c2=O)cc1	i	i	i	i	i
CCN(CC)c1ccc(/C=N/NC(=O)Cc2nnc(NC(=O)Nc3ccccc3)s2)cc1	91	i	i	i	i
O=C(C[C@@H]1CC[C@H](NC(=O)c2ccccc2)[C@@H](CO)O1)Nc1ccc(-c2ccccc2)cc1	nt	nt	nt	nt	i
COC(=O)C[C@H]1CC[C@H]2[C@H](COc3ccc(NC(=O)c4cc(C)on4)cc3C(=O)N2C)O1	nt	nt	nt	nt	i
Nc1ccc(C(=O)Nc2nc3ccccc3s2)cc1	i	i	i	i	i
COC(=O)c1c(NC(=S)Nc2ccccc2Cl)sc(C)c1C	75	nt	i	i	nt
Cc1cc2oc(=O)cc(-c3ccccc3)c2c(C)c1-c1ccc(F)c(Cl)c1	i	i	i	i	i
Cc1cc(N/N=C/c2c(O)ccc3ccccc23)nc(-c2ccccc2O)n1	90.9	i	i	i	i
COc1ccc2ccccc2c1/C=N/NC(=O)c1cccc([N+](=O)[O-])c1	86	i	i	i	i
O=C(N/N=C/c1ccccc1O)c1cccc(C(F)(F)F)c1	136	i	i	i	nt
CC(C)NC(=O)Nc1ccc2c(c1)C(=O)N([C@@H](C)CO)C[C@@H](C)[C@@H](CN(C)CC1CCCCC1)OCCCC[C@H](C)O2	nt	nt	nt	nt	i
CSc1cccc(NC(=O)N2CCc3ccc(NC(=O)c4ccccn4)cc3C2)c1	76	i	i	i	i
Cc1sc2ncnc(N3CCC(C(=O)NNC(=O)COc4ccc(Br)cc4)CC3)c2c1C	81	i	i	i	i
CCC(=O)N[C@H]1CC[C@H](CC(=O)NCC2CC2)O[C@H]1CO	nt	nt	nt	nt	i
Cc1nc2c(ccc3nc(NC(=O)c4ccc5c(c4)OCCO5)sc32)s1	74.9	i	i	i	nt
